From ChEMBL document CHEMBL1123268 (J Med Chem, 1986)

Experiments:
P388 [1] = experiment: Antineoplastic activities against P388 leukemia in CD2F1 male mice.; assay type: functional, Mus musculus; design: unit not given here
In short: (§1)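 P388 leukemia: CD2F1 male mice (18-20 g, six per group) received 10^6 cells ip on day 0. Drug injected ip daily on days 1-9. Survival followed 30 days, with some groups to 60 days. Activity read as treated/control mean survival time (T/C), with %ILS calculated as [(T - C)/C] × 100. NCI protocol.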

P388 [2] = experiment: Antineoplastic activity against P388 leukemia in CD2F1 male mice and the percent increase in life span was measured on day 30.; assay type: functional, Mus musculus; in short: as §1
[3] = Therapeutic ratio as optimum dose/dose ILS40; details: read-out: Therapeutic ratio
In short: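 Therapeutic ratio derived from the P388/L1210 survival data (CD2F1 male mice, ip daily dosing days 1-9). Optimum dose is the daily dose giving maximum increase in life span. ILS40 dose is the daily dose giving a 40% increase in life span over controls.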

L1210 [4] = experiment: (§2) Compound was tested for anticancer activities against L1210 leukemia in CD2F1 male mice at dose of 6.5 mg/kg per day; assay type: functional, Mus musculus
L1210 [5] = experiment: as §2; assay type: functional; details: Mus musculus
P388 [6] = experiment: Number of cures from P388 leukemia in CD2F1 male mice as tumor-free survivors after day 60.; assay type: functional, Mus musculus; details: for Cures (survivors/total): Mus musculus
In short: (§3)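 Cures in P388-bearing CD2F1 male mice: 10^6 tumor cells ip on day 0, then ip treatment daily on days 1-9 in groups of six. Animals were observed up to 60 days, and tumor-free survivors were counted as cures.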

P388 [7] = experiment: Antineoplastic activity against P388 leukemia in CD2F1 male mice and the average percentage weight change on day 5 was measured.; assay type: functional, Mus musculus
In short: (§4)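 Toxicity readout in the P388 model: CD2F1 male mice given 10^6 cells ip on day 0, then daily ip dosing for 9 days from day 1. Average percentage body-weight change on day 5 was taken as the measure of drug toxicity.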

L1210 [8] = experiment: Compound was tested for anticancer activities against L1210 leukemia in CD2F1 male mice at dose of 6.5 mg/kg per day; 0/6; assay type: functional, Mus musculus
P388 [9] = experiment: Compound was tested for its antineoplastic activities against P388 leukemia in CD2F1 male mice.; assay type: functional, Mus musculus; in short: as §1
L1210 [10] = details: Mus musculus, at 100 mg/kg/day
L1210 [11] = details: Mus musculus
L1210 [12] = details: Mus musculus, at 100 mg/kg/day; remark: listed apart in the source
L1210 [13] = details: Mus musculus; remark: listed apart in the source
L1210 [14] = details: Mus musculus; remark: listed apart in the source
P388 [15] = experiment: Compound was tested for its antineoplastic activity against P388 leukemia in CD2F1 male mice and the average percentage weight change on day 5 was measured.; assay type: functional; in short: as §4
L1210 [16] = experiment: Anticancer activities against L1210 leukemia in CD2F1 male mice at dose of 50 mg/kg per day; assay type: functional; details: Mus musculus
L1210 [17] = experiment: Compound was tested for anticancer activities against L1210 leukemia in CD2F1 male mice at dose of 50 mg/kg per day; 0/6; assay type: functional, Mus musculus
L1210 [18] = experiment: animal or person; assay type: functional; details: Mus musculus
L1210 [19] = experiment: Compound was tested for anticancer activity against L1210 leukemia in CD2F1 male mice at dose of 50 mg/kg per day; 12.6/7; assay type: functional, Mus musculus
L1210 [20] = experiment: Compound was tested for anticancer activity against L1210 leukemia in CD2F1 male mice at dose of 25 mg/kg per day; 8.6/7; assay type: functional, Mus musculus
L1210 [21] = experiment: Compound was tested for anticancer activity against L1210 leukemia in CD2F1 male mice at dose of 50 mg/kg per day; assay type: functional, Mus musculus
L1210 [22] = experiment: Compound was tested for anticancer activities against L1210 leukemia in CD2F1 male mice at dose of 25 mg/kg per day; assay type: functional; details: Mus musculus
L1210 [23] = assay type: functional, Mus musculus; details: at 100 mg/kg/day
P388 [24] = experiment: Compound was tested for its antineoplastic activity against P388 leukemia in CD2F1 male mice.; assay type: functional, Mus musculus; in short: as §1
L1210 [25] = assay type: functional, Mus musculus
L1210 [26] = assay type: functional, Mus musculus; remark: listed apart in the source
L1210 [27] = experiment: Compound was tested for anticancer activity against L1210 leukemia in CD2F1 male mice at dose of 25 mg/kg per day; assay type: functional, Mus musculus
P388 [28] = experiment: Compound was tested for number of cures from P388 leukemia in CD2F1 male mice as tumor-free survivors after day 60; 6/6; assay type: functional, Mus musculus; in short: as §3
P388 [29] = experiment: Compound was tested for its antineoplastic activity against P388 leukemia in CD2F1 male mice and the percent increase in life span was measured on day 30.; assay type: functional, Mus musculus; in short: as §1
L1210 [30] = experiment: Compound was tested for anticancer activities against L1210 leukemia in CD2F1 male mice at dose of 25 mg/kg per day; 0/6; assay type: functional, Mus musculus
L1210 [31] = experiment: Compound was tested for anticancer activities against L1210 leukemia in CD2F1 male mice at dose of 50 mg/kg per day; 12.0/7; assay type: functional, Mus musculus
P388 [32] = experiment: Compound was tested for number of cures from P388 leukemia in CD2F1 male mice as tumor-free survivors after day 60; 3/6; assay type: functional, Mus musculus; in short: as §3
L1210 [33] = experiment: Compound was tested for anticancer activities against L1210 leukemia in CD2F1 male mice at dose of 50 mg/kg per day; assay type: functional, Mus musculus

SMILES: CC1(C)CC(OP(=S)(N2CC2)N2CC2)CC(C)(C)N1[O]
- Optimal dose (P388 [1]): 12
- ILS (P388 [2]): 103%
- selectivity ratio [3]: 5.15

SMILES: S=P(N1CC1)(N1CC1)N1CC1 [THIOTEPA]
- T/C (L1210 [4]): 155%
- ILS at 6.5 mg/kg/day (L1210 [5]): 55%
- Cures (P388 [6]): 0 survivors/total
- Optimal dose (P388 [1]): 6
- ILS (P388 [2]): 141%
- Weight change on day 5 (P388 [7]): -2.1%
- Survivors at day 30 (L1210 [8]): 0
- selectivity ratio [3]: 2.75
- ILS40 (P388 [9]): 2.18 mg/kg/day

SMILES: O=c1[nH]cc(F)c(=O)[nH]1 [FLUOROURACIL]
- Cures (P388 [6]): 0 survivors/total
- Optimal dose (P388 [1]): 200
- ILS (P388 [2]): 79%
- Weight change on day 5 (P388 [7]): -4%

SMILES: CC1(C)CC(NC(=O)NP(=O)(N2CC2(C)C)N2CC2(C)C)C(C)(C)N1[O] (stereo not given)
- Cures (survivors/total) (P388 [6]): 0
- Optimal dose (P388 [1]; Mus musculus): 90
- ILS (P388 [2]; Mus musculus): 56%
- T/C (L1210 [10]): 148%
- T/C survival days (L1210 [11]): 10.4
- Weight change on day 5 (P388 [7]; Mus musculus): 6.2%
- ILS (L1210 [12]): 48%
- Survivors at day 30 (L1210 [13]): 0

SMILES: CC1(C)CC(NC(=O)NP(=O)(N2CC2(C)C)N2CC2(C)C)CC(C)(C)N1[O] (stereo not given)
- Cures (survivors/total) (P388 [6]): 0
- Optimal dose (P388 [1]; Mus musculus): 90
- T/C survival days (L1210 [14]): 11.5
- ILS (P388 [2]; Mus musculus): 62%
- T/C (L1210 [10]): 164%
- Weight change on day 5 (P388 [15]; Mus musculus): 7.3%
- ILS (L1210 [12]): 64%
- Survivors at day 30 (L1210 [13]): 0

SMILES: CC1(C)CC(NC(=O)NP(=O)(N2CC2)N2CC2)CC(C)(C)N1[O]
- ILS at 50 mg/kg/day (L1210 [16]): 81%
- Survivors at day 30 (L1210 [17]): 0
- ILS (P388 [2]): 170%
- ILS at 100 mg/kg/day (L1210 [18]): 115%
- T/C survival days (L1210 [19]): 12.6
- T/C survival days (L1210 [20]): 8.6
- T/C (L1210 [21]): 181%
- Weight change on day 5 (P388 [15]): -2.4%
- ILS at 25 mg/kg/day (L1210 [22]): 23%
- T/C (L1210 [23]): 215%
- ILS40 (P388 [24]): 3.4 mg/kg/day
- Optimal dose (P388 [24]): 90
- Survivors at day 30 (L1210 [25]): 0
- T/C survival days (L1210 [26]): 14
- T/C (L1210 [27]): 123%
- Cures (P388 [28]): 6 survivors/total
- ILS max (P388 [29]): 439%
- Survivors at day 30 (L1210 [30]): 0
- selectivity ratio [3]: 26.5

SMILES: CC1(C)CC(NC(=O)NP(=O)(N2CC2)N2CC2)C(C)(C)N1[O] (stereo not given)
- T/C survival days (L1210 [31]): 12
- Cures (P388 [32]): 3 survivors/total
- ILS at 50 mg/kg/day (L1210 [16]): 72%
- Survivors at day 30 (L1210 [17]): 0
- Optimal dose (P388 [1]): 90
- ILS (P388 [2]): 178%
- T/C (L1210 [33]): 172%
- ILS max (P388 [29]): 387%
- selectivity ratio [3]: 22.5
- ILS40 (P388 [9]): 4 mg/kg/day

SMILES: CC1(C)CC(NP(=S)(N2CC2)N2CC2)CC(C)(C)N1[O]
- Optimal dose (P388 [1]): 25
- ILS (P388 [2]): 96%
- selectivity ratio [3]: 2.73

SMILES: O=P(N1CC1)(N1CC1)N1CC1 [TEPA]
- Cures (P388 [6]): 0 survivors/total
- Optimal dose (P388 [1]): 6
- ILS (P388 [2]): 135%
- Weight change on day 5 (P388 [7]): -4%
- selectivity ratio [3]: 2.2
- ILS40 (P388 [9]): 2.75 mg/kg/day
